Shown are actives, neighbours in structure and some others; about 2.1% of the full set was active somewhere.
Dynein cargo inh = inhibitors of GR-EGFP nuclear translocation, primary screen, dynein cargo transport inhibitor project, imaging, high-content, 3617.4 mouse cells; AID 1381, 2008; z-score, hits read low; hit rate 0.47% among 220,000; test concentration mostly 20 µM; stimulated with dexamethasone, 1 µM; hits give low values;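 active = plate z-score of nuclear minus cytoplasmic receptor signal below a set negative limit, without overly bright fluorescence or cell loss, cut at about -3.5 in these data, passing the limit was not always enough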;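 note: z-score of nuclear minus cytoplasmic ring GR-EGFP intensity difference per well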
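Buffer or medium: tetracycline-free induction medium containing charcoal-stripped FBS / Reagent: dexamethasone agonist, 1.0 µM final, for 30 min / Technique: automated 10x imaging of fixed Hoechst-stained cells / Times: induction 48 h, compound 1 h, agonist 30 min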
Autophagy mod = autophagy modulators in MEF cells, primary screen, imaging, high-content, MEF GFP-LC3; calls only at 10 µM (by protocol); hit rate 0.98% among 190,000; AID 463193, 2010; MEF GFP-LC3 puncta imaging; test concentration mostly 10 µM;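 active = percentage of spot-positive cells more than 3 SD above its plate mean, without a fluorescence outlier flag or 80% toxicity; inconclusive = no clear call, values can overlap the other calls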;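 note: spot-positive cell cutoff set from DMSO-treated cells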
INS promoter inh = inhibitors of insulin promoter-driven GFP, primary screen, imaging, TRM-6 cells, eGFP reporter, cell count. reporter expression induced with tamoxifen. inhibition, % at 2 µM. hit rate 0.9% among 130,000. AID 1273, 2008;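 active = inhibition above the mean plus 3 SD, with well images judged a real hit on visual review, cut at about 60% in these data, passing the limit was not always enough; inconclusive = inhibition over the cutoff but images rejected on review; inactive = inhibition not above the cutoff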
Ins promoter up = insulin promoter activators in MIN6 cells, imaging, high-content screening, mouse beta cells | hit rate 0.3% among 190,000 | MIN6 insulin promoter-GFP reporter; hits give high values | z-score at 5 µM;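 active = z-score above 3 at 5 µM with at least 500 cells counted in the well; inconclusive = wells under 500 cells, flagged as cytotoxic or low count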
PERK inhibitor = block of dimerizer-induced PERK translation repression, primary screen, PERK inhibitor project, CHO PERK-DD cells, SEAP luminescence, HTS | inhibition, % at 5.6 µM | Eukaryotic translation initiation factor 2-alpha kinase 3 (Homo sapiens), Q9NZJ5 | hit rate 0.17% among 220,000 | CHO PERK-DD fusion, SEAP luminescence translation reporter;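 active = inhibition above the mean inhibition of all tested compounds plus 3 SD, set separately per screening campaign, cut at about 2.9% in these data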;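 note: PERK kinase domain activated by AP20187 dimerizer at 100 nM; 0% = DMSO with dimerizer and 100% = rapamycin at 8.4 µM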
The depositor's hits bear a star; i = inactive; u = inconclusive; x = no result shown; + = active, no number.

SMILES	Dynein cargo inh	Autophagy mod	INS promoter inh	Ins promoter up	PERK inhibitor
Cc1ccc(S(=O)(=O)ON2C(=O)c3ccccc3C2=O)c(C)c1	-4.81*	i	8.8	0.28	0.5
CCOc1ccc(C(O)C(CN2CCOCC2)c2ccccc2)cc1 (stereo not given)	1.74	i	25.7	-1.3	-0.8
Cc1ccc(C)c(N(C)C(=O)COc2cc(=O)n(C)c3ccccc23)c1	0.125	+	x	-0.46	-0.6
O=C1CC(N(CCc2ccccc2)C(=S)Nc2cc(Cl)ccc2Cl)C(=O)N1c1c(Cl)cccc1Cl (stereo not given)	-0.322	i	x	-0.66	-0.3
O=C(Nc1nccs1)c1cc2sccc2n1Cc1ccc(Cl)cc1	1.81	+	x	-0.16	-0.4
O=C(N/C(=C\c1ccc(Br)cc1)C(=O)N1CCCC1)c1ccccc1F	0.781	i	-42.9	-0.55	0.4
O=c1[nH]c2cc([N+](=O)[O-])c([N+](=O)[O-])cc2[nH]c1=O	-1.01	i	x	-0.07	-0.2
Cc1ccc(-n2c(C)nc3c(cnn3-c3ccc(F)cc3)c2=O)cc1C	-0.361	+	-43.8	-0.4	0.8
FC(F)(F)c1ccccc1NC(=S)NC1CCN(Cc2ccccc2)CC1	0.0298	+	x	1.15	-1.0
CCSc1nc(-c2ccc(OC)cc2)cc(-c2ccccc2)c1C#N	-0.403	i	23.3	-0.85	-0.5
CCSc1nc2ccccc2n1C(=O)c1ccc(S(=O)(=O)N2CCCCC2)cc1	0.0917	i	82.2*	x	-0.3
CC(=O)Nc1ccc2c(c1)nc1n2CCSC1	1.71	i	-8.3	x	-0.3
CC(=O)Nc1ccc(NC(=O)c2cccc3c2-c2ccccc2C3=O)cc1	1.17	i	75.0*	0.06	0.5
COCCN1CN(S(=O)(=O)c2ccccc2)c2nc3ccccc3nc21	0.636	i	53.1	3.14*	-0.5
CCC(C)[C@H](NC(=O)N1CCC(C)CC1)C(=O)OC (stereo not given in full)	0.236	x	x	-0.08	0.3
CCOC(=O)c1cc(=O)n2nc(-c3ccccc3F)nc2s1	-2.04	i	85.7*	0.98	0.2
O=C(c1ccc(Br)cc1)c1sc(N2CCOCC2)nc1-c1ccccc1	0.448	i	-33.3	-1.55	0.5
N=C1C(c2nc3ccccc3s2)=C(O)CN1Cc1ccccc1	-0.339	i	16.3	x	-0.3
O=C(NC(=S)N1CCN(c2ccccn2)CC1)c1ccco1	1.01	i	x	1.11	0.5
CNC(=S)N(Cc1ccc(OC)cc1)C1CC(=O)N(c2ccc(OC)cc2)C1=O (stereo not given)	x	i	x	-0.08	-1.3
Cc1ccc(NC(=S)N(Cc2ccc(Br)cc2)Cc2ccc(C(=O)O)cc2)cc1C	-0.0371	i	x	-0.16	0.8
CCN1C(=O)C(O)(CC(=O)c2ccccn2)c2ccccc21 (stereo not given)	3.45	i	75.0*	x	-0.3
CCOc1cc(OCC)cc(C(=O)Nc2cccc(C(C)=O)c2)c1	0.00793	i	7.1	0.02	-0.6
Cc1cc(OCCn2cc(/C(N)=N/O)c3ccccc32)ccc1Cl	-0.637	i	-38.6	x	-0.8
CC(=O)Nc1c(C(=O)c2ccccc2)oc2ccccc12	-0.207	i	71.4*	0.37	0.0
SMILES	Dynein cargo inh	Autophagy mod	INS promoter inh	Ins promoter up	PERK inhibitor
COc1cccc2c1OC1(C)CC2/C(=C(\C)O)C(=O)N1 (stereo not given)	-0.736	i	90.9*	0.46	1.2
CC(=O)Nc1ccc(S(=O)(=O)NCCCN2CCN(Cc3ccccc3)CC2)cc1Cl	-0.165	x	x	1.28	-0.9
COc1ccc(CN=C(C)c2c(C(F)(F)F)[nH]n(-c3nc4ccccc4s3)c2=O)cc1	-0.256	+	22.9	-0.37	0.2
O=C(COc1ccc2oc(-c3ccco3)cc(=O)c2c1)N1CCCCC1	0.204	i	x	-1.26	-0.8
Cc1ccc(-c2cc3ccccc3nc2N2CCOCC2)cc1	0.715	+	x	-0.44	-0.7
CCn1c(/C=C2/C(=O)N(C)c3ccccc32)nc2ccccc2c1=O	-0.646	i	x	-0.27	-0.1
Cc1ccc(CO/N=C/C2=C(Cl)c3ccccc3CC2)cc1	-1.52	i	78.6*	-0.05	1.8
Cc1cccc2sc(NNC(=O)c3ccc4c(c3)OCCO4)nc12	-0.0427	i	0.0	3.4*	-0.3
COc1cc(-c2ccc(NC(=O)CN3CCC(C)CC3)c(OC)c2)ccc1NC(=O)CN1CCC(C)CC1	1.34	+	x	0.06	1.4
COc1ccc2nc(-c3ccccc3)[nH]c2c1	0.486	i	-309.5	0.4	-0.1
Cn1c(CC(=O)c2ccc(Br)cc2)[n+](C)c2ccccc21	-0.297	+	x	-0.12	0.0
O=C(CN1C(=O)c2cccc3cccc(c23)C1=O)NCCN1CCOCC1	0.266	i	x	0.51	1.9
CCCCCn1nc(C)c(/C=N/NC(=O)c2ccoc2C)c1C	-0.933	i	93.3*	x	-0.9
CCCCC(=O)Nc1ccc2c(c1)nc1n2CCSC1	-0.236	i	x	3.16*	-0.7
O=C(COC(=O)c1ccccc1F)Nc1cccnc1Cl	0.507	i	x	0.32	0.6
N#C/C(=C/c1ccc(-c2cc(C(=O)O)cc(C(=O)O)c2)o1)c1nc2ccccc2s1	0.816	i	6.2	3.02*	0.6
Cn1c(N)c(C(=O)COC(=O)CCCc2nc3ccccc3s2)c(=O)n(C)c1=O	0.941	+	0.0	0.4	0.0
COc1ccc2c(CC(=O)Nc3ccc(OC)nc3)coc2c1	-1.03	+	-45.5	-0.14	0.0
COc1cc(CC(=O)OCC(=O)Nc2sccc2C(N)=O)cc(OC)c1OC	-0.494	i	90.9*	-0.64	-0.1
CN(C)c1nc(Nc2ccccc2)nc(Oc2ccc(=O)[nH]n2)n1	-0.526	i	-5.3	x	0.1
CCOC(=O)Cn1cc(C#N)c2cccc(CC)c21	-0.0602	i	x	-0.34	3.3*
CN(C)S(=O)(=O)c1cccc(-c2nn(-c3ccccc3)cc2/C=C(\C#N)c2nc3ccccc3[nH]2)c1	-0.568	i	-406.7	-0.86	0.1
O=C1ON=C(c2ccccc2)/C1=C/c1ccc(OS(=O)(=O)c2ccccc2)cc1	-4.02*	i	25.8	-0.04	1.0
COc1ccc(-n2c(Cc3cccn3C)nnc2SCC(=O)Nc2cccc(C)c2C)cc1	-0.386	x	x	3.05*	-0.2
COc1cc(/C=C2\SC(=O)N(CCNC(=O)c3sc4cc(F)ccc4c3Cl)C2=O)cc(OC)c1OC	-1.63	+	x	-1.08	0.6
CCCCCCn1c(CN2CCN(CCO)CC2)nc2c1c(=O)n(C)c(=O)n2C	0.599	i	100.0*	1.28	-0.3
